In brackets after ≈: the same amount, converted by molar mass.
Tests used:
Protein O-GlcNAcase = Protein O-GlcNAcase (Homo sapiens, UniProt O60502); assay: Inhibition of OGA in HEK293 cells induced with human Tau […] mutant assessed as increase in O-GlcNAcylated protein levels measured after 6 hrs by Hoechst 33342 dye based fluorescence analysis; type: cell-based
In short: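 Janssen HEK293 line inducible for P301L human Tau 2N4R, seeded two days before at 4000 cells/well in low-glucose assay medium. Compound exposure 6 h with 0.2% DMSO. Cells fixed with 4% PFA, permeabilized, then stained with CTD110.6 anti-O-GlcNAc (1/1000, 4 °C overnight) and a fluorescent secondary. Readout was 488 nm intensity over nine fields; Hoechst nuclei counted. Thiamet-G 200 μM defined maximum. IC50 by nonlinear regression.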

[1] = Inhibition of human recombinant full-length OGA transcript variant 1 expressed in HEK293T cells using FM-GlcNAc as substrate preincubated for 60 mins followed by addition of substrate and measured after 6 hrs by fluorescence assay
In short: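 Full-length human OGA, 2 nM, preincubated with compound for 60 min at room temperature. FM-GlcNAc substrate at 100 μM final, in 200 mM citrate/phosphate pH 7.2 with 0.005% Tween-20 and ≤1% DMSO. Run 6 h at room temperature, stopped with 500 mM carbonate pH 11.0. Fluorescence read at 485/538 nm. IC50 and Hill coefficient from least-squares fit, normalised to no-inhibitor and saturating reference controls.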

P-gp (MDR1) = assay: Efflux ratio of apparent permeability across basolateral to apical over apical to basolateral side in MDCK2-MDR1 cells at 5 uM measured after 120 mins in absence of P-gp inhibitor GF120918 by LC-MS/MS analysis; settings: dog, MDCK-MDR1
in vitro [2] = settings: mouse, liver microsomes, CLH
in vitro [3] = settings: human, liver microsomes, CLH
[4] = Kinetic solubility of compound at pH 2; type: physicochemical; settings: buffer, read-out: Kinetic_solubility
[5] = Kinetic solubility of compound at pH 7.4; type: physicochemical; settings: buffer, read-out: Kinetic_solubility
[6] = Dissociation constant, pKa of the compound; type: physicochemical
[7] = Inhibition of clostridium perfringens OGA using FM-GlcNAc as substrate preincubated for 60 mins followed by addition of substrate and measured after 6 hrs by fluorescence assay
[8] = Oral bioavailability in male CD1 mouse at 30 mg/kg, compound dissolved in water measured after 24 hrs by LC-MS/MS analysis; type: ADME, organism-based; settings: in vivo
In short: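 Male CD1 mice, three per arm: 1 mg/kg iv in 0.9% saline and 30 mg/kg po as a solution in water adjusted to about pH 4. Serial blood to 24 h. Plasma levels measured by LC-MS/MS after acetonitrile precipitation. Bioavailability derived from iv and po exposure.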

[9] = AUC (0 to last) in male CD1 mouse at 30 mg/kg, po compound dissolved in water measured after 24 hrs by LC-MS/MS analysis; type: ADME, organism-based; parameters: route oral, time 24 hrs, dose 30 mg/kg; settings: in vivo
In short: (§1)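 Three male CD1 mice per arm; oral solution in water adjusted to about pH 4. Blood taken at 0.5, 1, 2, 4, 7 and 24 h. Plasma protein-precipitated with acetonitrile and the supernatant quantified by qualified LC-MS/MS.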

[10] = Cmax in male CD1 mouse at 30 mg/kg, po compound dissolved in water measured after 24 hrs by LC-MS/MS analysis; type: ADME, organism-based; parameters: route oral, dose 30 mg/kg, time 24 hrs; settings: in vivo; in short: as §1
[11] = Volume of distribution at steady state in male CD1 mouse at 1 mg/kg, iv compound dissolved in saline measured after 24 hrs by LC-MS/MS analysis; type: ADME, organism-based; settings: in vivo, read-out: Vdss
In short: (§2)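 Single 1 mg/kg iv dose in 0.9% saline to three male CD1 mice. Blood sampled at 0.117, 0.333, 1, 2, 4, 7 and 24 h. Plasma prepared by acetonitrile protein precipitation and analysed by qualified LC-MS/MS.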

[12] = Clearance in male CD1 mouse at 1 mg/kg, iv compound dissolved in saline measured after 24 hrs by LC-MS/MS analysis; type: ADME, organism-based; settings: in vivo; in short: as §2

Protein O-GlcNAcase, sequence (O60502 whole entry, looked up, stated change not applied): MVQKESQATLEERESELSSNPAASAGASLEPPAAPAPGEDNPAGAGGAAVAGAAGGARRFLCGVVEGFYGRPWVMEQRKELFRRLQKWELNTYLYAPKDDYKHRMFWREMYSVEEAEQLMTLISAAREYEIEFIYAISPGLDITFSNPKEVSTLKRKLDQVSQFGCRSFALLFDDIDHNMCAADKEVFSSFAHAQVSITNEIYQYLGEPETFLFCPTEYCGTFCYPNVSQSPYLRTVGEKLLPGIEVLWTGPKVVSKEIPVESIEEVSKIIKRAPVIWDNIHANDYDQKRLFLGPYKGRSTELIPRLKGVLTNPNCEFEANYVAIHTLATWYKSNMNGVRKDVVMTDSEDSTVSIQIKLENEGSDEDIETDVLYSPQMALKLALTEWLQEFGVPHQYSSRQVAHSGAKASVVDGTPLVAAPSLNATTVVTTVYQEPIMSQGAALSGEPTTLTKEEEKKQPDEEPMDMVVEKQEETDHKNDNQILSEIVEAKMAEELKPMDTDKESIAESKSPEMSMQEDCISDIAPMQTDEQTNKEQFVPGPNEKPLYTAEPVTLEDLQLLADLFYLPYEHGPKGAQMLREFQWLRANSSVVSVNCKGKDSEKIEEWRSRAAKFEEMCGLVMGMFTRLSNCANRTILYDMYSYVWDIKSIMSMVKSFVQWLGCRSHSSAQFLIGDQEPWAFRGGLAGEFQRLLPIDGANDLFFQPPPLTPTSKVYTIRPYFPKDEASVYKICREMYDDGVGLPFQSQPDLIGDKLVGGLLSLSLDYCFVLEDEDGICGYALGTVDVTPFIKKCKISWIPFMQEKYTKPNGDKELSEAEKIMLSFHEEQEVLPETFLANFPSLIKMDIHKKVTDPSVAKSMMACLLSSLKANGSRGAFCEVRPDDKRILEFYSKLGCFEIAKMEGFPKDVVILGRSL

Row | SMILES | IC50 (Protein O-GlcNAcase) | IC50 [1] | also measured
1 | Cc1cc(N2CCC3(CCN(Cc4ccc5c(c4)OCO5)C3)C2)n2ncnc2n1 (configuration not stated) | > 1000 nM | 129 nM | –
2 | CC(=O)Nc1ncc(CN2CCC3(CCN(c4cc(C)n5ccnc5n4)C3)C2)s1 (racemic) | 437 nM | 1 nM | efflux ratio at 2 h, 5 µM (P-gp (MDR1)): 1.2; microsomal CLint at 1 h, 1 µM (in vitro [2]): 16 µL/min/mg; microsomal CLint at 1 h, 1 µM (in vitro [3]): < 8 µL/min/mg
3 | Cc1cc(N2CCC3(CCN(Cc4ccc5sc(C)nc5c4)C3)C2)n2ncnc2n1 (racemic) | > 1000 nM | 22 nM | –
4 | CC(=O)Nc1ncc(CN2CCC3(CCN(c4cc(C)nc5ccccc45)C3)C2)s1 (racemic) | 39 nM | 9 nM | solubility kinetic [4]: 87 µM (≈ 36.7 µg/mL); solubility kinetic [5]: 71 µM (≈ 29.9 µg/mL)
5 | CC(=O)Nc1ncc(CN2CCC3(CCC(Cc4cc(C)nc(C)c4)C3)C2)s1 (configuration not stated) | 537 nM | 309 nM | –
6 | CC(=O)Nc1ncc(CN2CC[C@]3(C2)C[C@@H](Cc2cc(C)nc(C)c2)C3)s1 | 295 nM | 209 nM | –
7 | CC(=O)Nc1ncc(CN2CC[C@]3(C[C@@H](Oc4cc(C)nc(C)c4)CO3)C2)s1 (racemic) | – | 209 nM | –
8 | CC(=O)Nc1ncc(CN2CC[C@]3(C2)C[C@H](Cc2cc(C)nc(C)c2)C3)s1 | 240 nM | 204 nM | –
9 | CC(=O)Nc1ncc(CN2CCC3(CC(COc4cc(C)nc(C)c4)C3)C2)s1 (racemic) | – | 316 nM | –
10 | COc1cc(N2CCC3(CCN(Cc4cnc(NC(C)=O)s4)C3)C2)cc(C)n1 (racemic) | 56 nM | 6 nM | efflux ratio at 2 h, 5 µM (P-gp (MDR1)): 27.7; microsomal CLint at 1 h, 1 µM (in vitro [2]): 12 µL/min/mg; microsomal CLint at 1 h, 1 µM (in vitro [3]): < 8 µL/min/mg
11 | CC(=O)Nc1ncc(CN2CCC3(CCN(c4cc(C)nc(C)c4)C3)C2)s1 (racemic) | 141 nM | 6 nM | pKa [6]: 10.4; efflux ratio at 2 h, 5 µM (P-gp (MDR1)): 1.6; microsomal CLint at 1 h, 1 µM (in vitro [2]): < 8 µL/min/mg; microsomal CLint at 1 h, 1 µM (in vitro [3]): < 8 µL/min/mg
12 | Cc1cc(N2CCC3(CCN(Cc4ccc5nccnc5c4)C3)C2)n2ncnc2n1 (racemic) | > 10000 nM | 74 nM | –
13 | CC(=O)Nc1ncc(CN2CCC3(CCN(c4cc(C)nc5ncnn45)C3)C2)s1 (configuration not stated) | 575 nM | 4 nM | IC50 [7]: 290 nM; efflux ratio at 2 h, 5 µM (P-gp (MDR1)): 13.5; microsomal CLint at 1 h, 1 µM (in vitro [2]): < 13 µL/min/mg; microsomal CLint at 1 h, 1 µM (in vitro [3]): < 8 µL/min/mg
14 | CC(=O)Nc1ncc(CN2CC[C@]3(C2)C[C@@H](Oc2cc(C)nc(C)c2)C3)s1 | – | 550 nM | –
15 | Cc1cc(N2CCC3(CCNC3)C2)n2ncnc2n1 (racemic) | > 10000 nM | 3240 nM | –
16 | CC(=O)Nc1ncc(CN2CCC3(CC(c4cc(C)nc(C)c4)C3)C2)s1 (racemic) | 182 nM | 36 nM | –
17 | CC(=O)Nc1ncc(CN2CCC3(CCC(c4cc(C)nc(C)c4)C3)C2)s1 (configuration not stated) | 214 nM | 66 nM | –
18 | CC(=O)Nc1ncc(CN2CCC3(CCC(COc4cc(C)nc(C)c4)C3)C2)s1 (configuration not stated) | 501 nM | 135 nM | –
19 | CC(=O)Nc1ncc(CN2CCC3(CCN(c4cc(C)nc(C)n4)C3)C2)s1 (racemic) | 170 nM | 13 nM | –
20 | CC(=O)Nc1ncc(CN2CCC3(CC(c4cc(C)nc(C)c4)CO3)C2)s1 (configuration not stated) | 603 nM | 21 nM | –
21 | CC(=O)Nc1ncc(CN2CC3(CCN(c4cc(C)nc5ncnn45)C3)C2)s1 | 10000 nM | 34 nM | IC50 [7]: 3300 nM
22 | CC(=O)Nc1ncc(CN2CCC3(CCN(c4cc(C)nc5ccccc45)C3)C2)s1 (single isomer, unassigned; (-)) | 263 nM | 25 nM | –
23 | CC(=O)Nc1ncc(CN2CCC3(C2)CN(c2cc(C)nc4ncnn24)C3)s1 | 9330 nM | 41 nM | –
24 | CC(=O)Nc1ncc(CN2CCC3(CCN(c4cc(C)cc(C)n4)C3)C2)s1 (racemic) | 46 nM | 4 nM | efflux ratio at 2 h, 5 µM (P-gp (MDR1)): 24.8; microsomal CLint at 1 h, 1 µM (in vitro [2]): 264 µL/min/mg; microsomal CLint at 1 h, 1 µM (in vitro [3]): 101 µL/min/mg
25 | CC(=O)Nc1ncc(CN2CCC3(CCN(c4cc(C)nc(C(F)(F)F)c4)C3)C2)s1 (racemic) | 380 nM | 19 nM | efflux ratio at 2 h, 5 µM (P-gp (MDR1)): 32.2; microsomal CLint at 1 h, 1 µM (in vitro [2]): 55 µL/min/mg; microsomal CLint at 1 h, 1 µM (in vitro [3]): 46 µL/min/mg
26 | CC(=O)Nc1ncc(CN2CCC3(CCN(c4cc(C)nc5ccccc45)C3)C2)s1 (single isomer, unassigned; (+)) | 17 nM | 5 nM | bioavailability [8]: 23.1%; AUC(0-t) at 24 h [9]: 1940 ng·h/mL; Cmax [10]: 331 ng/mL; Vd [11]: 17.8 L/kg; clearance [12]: 55.8 mL/min/kg; microsomal CLint at 1 h, 1 µM (in vitro [2]): 15 µL/min/mg; microsomal CLint at 1 h, 1 µM (in vitro [3]): < 8 µL/min/mg
27 | CC(=O)Nc1ncc(CN2CC[C@]3(C[C@H](Oc4cc(C)nc(C)c4)CO3)C2)s1 (racemic) | 537 nM | 30 nM | –
28 | CC(=O)Nc1ncc(CN2CC[C@]3(C2)C[C@H](Oc2cc(C)nc(C)c2)C3)s1 | – | 1000 nM | –

Source: ChEMBL document CHEMBL4673290, “Diazaspirononane Nonsaccharide Inhibitors of O-GlcNAcase (OGA) for the Treatment of Neurodegenerative Disorders” (J Med Chem, 2020)
